Laboratory results from PMC7611434 (Bioorganic chemistry, 2020).
Read-outs that look alike come from different tables or passages of the source.

Assays:
[1] = system: RUMH cells (renal cell carcinoma, c-MET-overexpressing); experiment: cytotoxicity assay; format: cell-based, human; conditions: for IC50: read-out: IC50 cytotoxicity; for cytotoxic activity under hypoxia vs normoxia: 72 h, 1 % O2 vs 21 % O2
Procedure, shortened: (§1)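 MTT (EZ4U) viability in H1993 or in-house-established RUMH cells in RPMI 1640 with 10% FCS. Cells were seeded at 3-6x10³/well and recovered 24 h, then given increasing concentrations of test compound (final DMSO <1%). Exposure was 24 h or 72 h at 21% O₂ (normoxia) or 1% O₂ (hypoxia). IC50 came from full dose-response curves; one representative experiment in triplicate, mean ± SD.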

[2] = system: H1993 cells (non-small cell lung cancer, c-MET-dependent); experiment: cytotoxicity assay; format: cell-based, human; conditions: for cytotoxic activity under hypoxia vs normoxia: H1993, 72 h, 1 % O2 vs 21 % O2; for IC50: read-out: IC50 cytotoxicity
Procedure, shortened: as §1

[3] = system: H2228 cells (non-small cell lung cancer, ALK-dependent); experiment: cytotoxicity assay; format: cell-based, human; conditions: for cytotoxic activity under hypoxia vs normoxia: H2228, 72 h, 1 % O2 vs 21 % O2; for IC50: read-out: IC50 cytotoxicity
[4] = system: H1993 tumor cell proliferation (Ki-67); experiment: H1993 xenograft, immunohistochemistry of Ki-67 and tumor histology; format: in vivo, SCID mice; conditions: 24 h
solubility in PBS = format: physicochemical
c-MET = conditions: cell-free kinase assay
c-MET phosphorylation = c-MET phosphorylation (Homo sapiens, UniProt P08581); experiment: Western blot of c-MET phosphorylation in H1993 cells; format: cell-based; conditions: H1993, 24 h
Chain of c-MET phosphorylation (P08581 25-1390): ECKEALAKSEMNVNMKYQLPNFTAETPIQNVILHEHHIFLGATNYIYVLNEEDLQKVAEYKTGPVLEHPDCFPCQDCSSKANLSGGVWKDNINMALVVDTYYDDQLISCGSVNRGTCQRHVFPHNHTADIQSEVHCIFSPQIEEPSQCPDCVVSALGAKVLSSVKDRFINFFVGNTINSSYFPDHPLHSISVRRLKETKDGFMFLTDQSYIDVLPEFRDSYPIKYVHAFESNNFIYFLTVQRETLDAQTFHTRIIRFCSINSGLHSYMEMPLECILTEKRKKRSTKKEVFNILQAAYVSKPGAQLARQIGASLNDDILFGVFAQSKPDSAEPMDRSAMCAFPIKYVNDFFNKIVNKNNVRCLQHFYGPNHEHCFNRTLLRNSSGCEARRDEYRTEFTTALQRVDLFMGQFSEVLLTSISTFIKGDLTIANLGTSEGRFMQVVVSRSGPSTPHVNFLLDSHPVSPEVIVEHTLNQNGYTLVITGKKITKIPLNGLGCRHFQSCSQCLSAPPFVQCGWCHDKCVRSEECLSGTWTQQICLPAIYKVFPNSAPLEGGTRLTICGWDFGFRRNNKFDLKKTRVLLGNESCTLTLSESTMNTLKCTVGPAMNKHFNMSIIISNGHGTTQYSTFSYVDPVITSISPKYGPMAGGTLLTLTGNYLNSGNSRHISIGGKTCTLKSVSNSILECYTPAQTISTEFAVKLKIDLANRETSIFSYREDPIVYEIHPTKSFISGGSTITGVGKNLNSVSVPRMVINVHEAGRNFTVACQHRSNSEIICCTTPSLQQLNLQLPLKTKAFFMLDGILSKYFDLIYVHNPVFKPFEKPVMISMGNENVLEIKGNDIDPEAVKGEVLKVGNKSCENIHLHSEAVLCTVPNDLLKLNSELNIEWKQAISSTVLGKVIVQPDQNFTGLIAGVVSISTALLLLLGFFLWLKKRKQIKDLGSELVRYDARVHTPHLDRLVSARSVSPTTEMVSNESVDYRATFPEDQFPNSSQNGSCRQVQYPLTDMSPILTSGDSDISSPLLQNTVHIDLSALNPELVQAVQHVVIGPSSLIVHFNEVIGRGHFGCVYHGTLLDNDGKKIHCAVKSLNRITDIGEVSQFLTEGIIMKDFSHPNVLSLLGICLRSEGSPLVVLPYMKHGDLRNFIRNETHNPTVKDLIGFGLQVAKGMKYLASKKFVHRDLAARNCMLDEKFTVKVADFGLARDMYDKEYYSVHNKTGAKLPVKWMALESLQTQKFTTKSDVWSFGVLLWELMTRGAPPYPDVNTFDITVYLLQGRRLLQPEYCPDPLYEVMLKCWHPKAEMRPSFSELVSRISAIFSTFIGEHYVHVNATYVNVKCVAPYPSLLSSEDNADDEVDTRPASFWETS

[5] = system: HACAT (keratinocytes from human skin); experiment: cytotoxicity in non-malignant cells; format: cell-based; conditions: normoxic, 72 h
Procedure, shortened: (§2)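 Non-malignant HACAT keratinocytes or HLF lung fibroblasts in RPMI 1640 with 10% FCS, under normoxia (37 °C, 21% O₂, 5% CO₂). Cells were seeded at 3-6x10³/well and recovered 24 h. They were then exposed for 72 h to increasing concentrations of test compound diluted from DMSO stock (final DMSO <1%). Viability was read by MTT (EZ4U), with IC50 fitted from full dose-response curves.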

[6] = system: HLF (fibroblasts from human lung); experiment: cytotoxicity in non-malignant cells; format: cell-based; conditions: normoxic, 72 h
Procedure, shortened: as §2

stability down to pH 1 = format: physicochemical; conditions: down to pH 1, 24 h, 37 °C; data not shown
[7] = biological target: nitroreductase enzyme (E. coli) (Escherichia coli, UniProt P38489); conditions: nitroreductase + NADH, pH 7.4, 37 °C, HPLC; for conversion of prodrug by nitroreductase: after 10 min
Chain of nitroreductase enzyme (E. coli) (P38489 whole entry): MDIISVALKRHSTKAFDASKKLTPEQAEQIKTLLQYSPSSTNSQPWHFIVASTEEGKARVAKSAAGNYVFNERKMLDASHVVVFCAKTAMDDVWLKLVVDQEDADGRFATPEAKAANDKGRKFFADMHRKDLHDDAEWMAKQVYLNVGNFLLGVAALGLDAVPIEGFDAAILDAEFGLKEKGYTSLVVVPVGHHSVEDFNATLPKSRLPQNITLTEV

ALK = conditions: cell-free kinase assay
[8] = biological target: c-MET phosphorylation in H1993 tumor tissue (Homo sapiens, UniProt P08581); experiment: H1993 xenograft, immunohistochemistry of p-c-MET; format: in vivo; conditions: 24 h, H1993 s.c. in SCID mice
Chain of c-MET phosphorylation in H1993 tumor tissue (P08581 25-1390): as the sequence (P08581 25-1390) above

[9] = stability assay in buffer, medium and serum; format: in vitro ADME; conditions: pure serum (FCS), 37 °C, up to 72 h
ERK 1/2 phosphorylation = experiment: Western blot of ERK 1/2 phosphorylation in H1993 cells; format: cell-based, human; conditions: H1993, 24 h
Procedure, shortened: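 H1993 cells in RPMI 1640 with 10% FCS were plated at 8x10⁵ cells/dish and allowed 24 h recovery. They were exposed for 24 h to DMSO-diluted test compound (final DMSO <1%) at 21% or 1% O₂. Lysates were run on SDS-PAGE/PVDF and probed for p-ERK 1/2 (Thr202/Tyr204), ERK 1/2 and β-actin (all 1:1000), with HRP secondaries at 1:10000. Read-out: p-ERK/ERK ratio after β-actin normalisation.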

[10] = RUMH, 24 h treatment, MTT, 1 % O2 or 21 % O2
[11] = H1993, 24 h treatment, MTT, 1 % O2 or 21 % O2
[12] = H2228, 24 h treatment, MTT, 1 % O2 or 21 % O2

Cn1c(COP(=O)(NCCBr)NCCBr)cnc1[N+](=O)[O-] [TH-302, reference compound]
IC50 ([1]; Homo sapiens, 24 h): > 25 µM | cytotoxic activity under hypoxia vs normoxia ([1]; RUMH): significant anticancer activity under low oxygen levels | cytotoxic activity under hypoxia vs normoxia [2]: significant anticancer activity under low oxygen levels | IC50 ([2]; Homo sapiens, NCI-H1993, 24 h): > 25 µM | cytotoxic activity under hypoxia vs normoxia [3]: significant anticancer activity under low oxygen levels | IC50 ([3]; Homo sapiens, NCI-H2228, 24 h): > 25 µM

C[C@@H](Oc1cc(-c2cnn(C3CCNCC3)c2)cnc1N)c1c(Cl)ccc(F)c1Cl [crizotinib, reference compound]
IC50 ([1]; Homo sapiens, 24 h): ~20 µM | Ki-67 expression in tumor tissue ([4]; 50 mg/kg p.o., H1993 s.c. in SCID mice): slight impact | IC50 ([2]; Homo sapiens, NCI-H1993, 24 h): ~20 µM | solubility (solubility in PBS; phosphate-buffered saline): < 0.5 mg/mL

C[C@@H](Oc1cc(-c2cnn(C3CCNCC3)c2)cnc1NC(=O)OCc1cnc([N+](=O)[O-])n1C)c1c(Cl)ccc(F)c1Cl [prodrug A, (1-methyl-2-nitro-1H-imidazol-5-yl)methyl (R)-(3-(1-(2,6-dichloro-3-fluorophenyl)ethoxy)-5-(1-(piperidin-4-yl)-1H-pyrazol-4-yl)pyridin-2-yl)carbamate*1.5TFA]
lower inhibitory potential compared to crizotinib (IC50 ratio) (c-MET): 33 fold | inhibition of c-MET phosphorylation (c-MET phosphorylation; hypoxia (1 % O2), 5 μM): 40% | inhibition of c-MET phosphorylation (c-MET phosphorylation; hypoxia (1 % O2), 10 μM): 70% | inhibition of c-MET phosphorylation (c-MET phosphorylation; normoxia (21 % O2), up to 10 μM): < 10% | cytotoxic activity under hypoxia vs normoxia ([1]; RUMH): promising hypoxia-mediated activity | IC50 [1, 10]: > 25 µM | cell proliferation (Ki-67) in tumor tissue ([4]; 38.5 mg/kg i.v., single dose, H1993 s.c. in SCID mice): inhibition of cell proliferation | tumor histology (tumor:stroma ratio) ([4]; 38.5 mg/kg i.v., single dose, data not shown): reduction of the tumor:stroma ratio | Ki-67 expression in tumor tissue ([4]; 89.2 mg/kg p.o., H1993 s.c. in SCID mice): did not significantly change | cytotoxic activity under hypoxia vs normoxia [2]: promising hypoxia-mediated activity | IC50 [2, 11]: > 25 µM | activity against non-malignant cells in comparison to free crizotinib [5]: distinctly reduced activity | activity against non-malignant cells in comparison to free crizotinib [6]: distinctly reduced activity | stability at low pH (stability down to pH 1): confirmed the stability | release of crizotinib as main product [7]: about 80% | conversion of prodrug by nitroreductase [7]: complete conversion | lower inhibitory potential compared to crizotinib (IC50 ratio) (ALK): 42 fold | c-MET phosphorylation in tumor tissue ([8]; 38.5 mg/kg i.v., single dose): significant inhibition | level of p-c-MET in tumor tissue ([8]; 89.2 mg/kg p.o.): did not significantly change | stability in pure serum [9]: no significant degradation | cytotoxic activity under hypoxia vs normoxia [3]: similarly active | IC50 [3, 12]: > 25 µM | inhibition of ERK 1/2 phosphorylation signal (ERK 1/2 phosphorylation; hypoxia (1 % O2), 5 μM): ~ 60% | inhibition of ERK 1/2 phosphorylation signal (ERK 1/2 phosphorylation; hypoxia (1 % O2), 10 μM): ~ 80% | inhibition of ERK 1/2 phosphorylation signal (ERK 1/2 phosphorylation; normoxia (21 % O2), 5 μM): < 10% | solubility (solubility in PBS; phosphate-buffered saline (PBS), room temperature): > 20 mg/mL

C[C@@H](Oc1cc(-c2cnn(C3CCNCC3)c2)cnc1NCc1cnc([N+](=O)[O-])n1C)c1c(Cl)ccc(F)c1Cl [prodrug B, (R)-3-(1-(2,6-dichloro-3-fluorophenyl)ethoxy)-N-((1-methyl-2-nitro-1H-imidazol-5-yl)methyl)-5-(1-(piperidin-4-yl)-1H-pyrazol-4-yl)pyridin-2-amine *2TFA]
lower inhibitory potential compared to crizotinib (IC50 ratio) (c-MET): 64 fold | IC50 cytotoxicity [1, 10]: distinct anticancer activity in a range similar to crizotinib | IC50 cytotoxicity [2, 11]: distinct anticancer activity in a range similar to crizotinib | release of crizotinib as main product [7]: no formation of crizotinib | conversion of prodrug by nitroreductase [7]: could not be activated | lower inhibitory potential compared to crizotinib (IC50 ratio) (ALK): > 143 fold | IC50 cytotoxicity [3, 12]: distinct anticancer activity in a range similar to crizotinib
